# Assay results taken from ChEMBL document CHEMBL3102806, “1,2,4-Triazole/oxime hybrids as new strategy for nitric oxide donors: Synthesis, anti-inflammatory, ulceroginicity and antiproliferative activities” (Eur J Med Chem, 2014).
# Assays:
# Assay type in all cases: functional
# LOX IMVI = assay: Growth inhibition of human LOXIMVI cells after 48 hrs by sulforhodamine B assay
# In short: (§1)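 NCI 60-cell-line panel (nine tumour subpanels), five-dose format: 10-fold dilutions from 10^-4 to 10^-8 M, 48 h continuous exposure, SRB protein stain. Percent growth at each level is derived from time-zero, untreated control and treated absorbances. GI50 is the concentration where [(Ti−Tz)/(C−Tz)]×100 = 50. Values outside the tested range are reported as above or below the limit.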
# KM12 = assay: Growth inhibition of human KM12 cells after 48 hrs by sulforhodamine B assay; details: KM12, 48 h; in short: as §1
# [1] = Growth inhibition of human SF539 cells after 48 hrs by sulforhodamine B assay; details: SF-539, 48 h; in short: as §1
# RPMI-8226 = assay: Growth inhibition of human RPMI8226 cells after 48 hrs by sulforhodamine B assay; details: RPMI-8226, 48 h; in short: as §1
# HOP-62 = assay: Growth inhibition of human HOP62 cells after 48 hrs by sulforhodamine B assay; details: HOP-62, 48 h
# In short: (§2)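 NCI full ~60 cell line panel. Five 10-fold concentrations from 10^-4 to 10^-8 M, 48 h continuous exposure, SRB protein read-out. Time-zero, control and treated absorbances give percentage growth. GI50 is the concentration where [(Ti−Tz)/(C−Tz)]×100 = 50; TGI is where Ti = Tz; LC50 is where [(Ti−Tz)/Tz]×100 = −50.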
# SK-MEL-28 = assay: Growth inhibition of human SK-MEL-28 cells after 48 hrs by sulforhodamine B assay; details: SK-MEL-28, 48 h
# In short: (§3)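 NCI 60-cell-line panel, five-dose run at 10-fold dilutions from 10^-4 to 10^-8 M, 48 h continuous exposure. Viability by SRB protein stain. Percent growth is taken from time-zero, untreated-control and treated absorbances. GI50 is the concentration giving a 50% lower net protein increase than in control cells. TGI is taken at Ti = Tz, LC50 at a 50% loss of initial protein.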
# T47D = assay: Growth inhibition of human T47D cells after 48 hrs by sulforhodamine B assay; in short: as §3
# BT-549 = assay: Growth inhibition of human BT549 cells after 48 hrs by sulforhodamine B assay; details: BT-549, 48 h; in short: as §2
# IGROV-1 = assay: Growth inhibition of human IGROV1 cells after 48 hrs by sulforhodamine B assay; details: IGROV-1, 48 h; in short: as §2
# [2] = Growth inhibition of human OVCAR4 cells after 48 hrs by sulforhodamine B assay; details: OVCAR-4, 48 h; in short: as §1
# OVCAR-8 = assay: Growth inhibition of human OVCAR8 cells after 48 hrs by sulforhodamine B assay; details: OVCAR-8, 48 h; in short: as §1
# Malme-3M = assay: Growth inhibition of human MALME-3M cells after 48 hrs by sulforhodamine B assay; in short: as §1
# DU-145 = assay: Growth inhibition of human DU145 cells after 48 hrs by sulforhodamine B assay; details: DU-145, 48 h; in short: as §2
# A549 = assay: Growth inhibition of human A549/ATCC cells after 48 hrs by sulforhodamine B assay; details: A549, 48 h; in short: as §2
# [3] = Growth inhibition of human NCI-ADR-RES cells after 48 hrs by sulforhodamine B assay; in short: as §1
# SK-MEL-5 = assay: Growth inhibition of human SK-MEL-5 cells after 48 hrs by sulforhodamine B assay; details: SK-MEL-5, 48 h; in short: as §3
# SF-295 = assay: Growth inhibition of human SF295 cells after 48 hrs by sulforhodamine B assay; details: SF-295, 48 h; in short: as §1
# COLO 205 = assay: Growth inhibition of human COLO205 cells after 48 hrs by sulforhodamine B assay; details: COLO 205, 48 h; in short: as §2
# OVCAR-3 = assay: Growth inhibition of human OVCAR3 cells after 48 hrs by sulforhodamine B assay; details: OVCAR-3, 48 h; in short: as §1
# NCI-H23 = assay: Growth inhibition of human NCI-H23 cells after 48 hrs by sulforhodamine B assay; details: NCI-H23, 48 h; in short: as §1
# PC-3 = assay: Growth inhibition of human PC3 cells after 48 hrs by sulforhodamine B assay; details: PC-3, 48 h; in short: as §1
# MCF7 = assay: Growth inhibition of human MCF7 cells after 48 hrs by sulforhodamine B assay; details: MCF7, 48 h; in short: as §1
# [4] = Growth inhibition of human OVCAR5 cells after 48 hrs by sulforhodamine B assay; details: OVCAR-5, 48 h; in short: as §1
# [5] = Growth inhibition of human UO31 cells after 48 hrs by sulforhodamine B assay; details: UO-31, 48 h; in short: as §3
# SK-OV-3 = assay: Growth inhibition of human SKOV3 cells after 48 hrs by sulforhodamine B assay; details: SK-OV-3, 48 h; in short: as §3
# 786-0 = assay: Growth inhibition of human 786-0 cells after 48 hrs by sulforhodamine B assay; details: 786-0, 48 h; in short: as §2
# MDA-MB-435 = assay: Growth inhibition of human MDA-MB-435 cells after 48 hrs by sulforhodamine B assay; details: MDA-MB-435, 48 h; in short: as §1
# NCI-H322M = assay: Growth inhibition of human NCI-H322M cells after 48 hrs by sulforhodamine B assay; in short: as §1
# [6] = read-out: LC50 (the source's name)
compound,measurement,setting,value
COc1ccc(-c2nnc(SCC(=O)Nc3ccc(/C(C)=N/O)cc3)n2-c2ccccc2)cc1OC,GI50,LOX IMVI,> 100 µM
same,TGI,LOX IMVI,> 100 µM
same,CC50,LOX IMVI; [6],> 100 µM
same,GI50,KM12,> 100 µM
same,TGI,KM12,> 100 µM
same,CC50,KM12; [6],> 100 µM
same,GI50,[1],4.77 µM
same,TGI,[1],38.8 µM
same,CC50,[1]; [6],> 100 µM
same,GI50,RPMI-8226,> 100 µM
same,TGI,RPMI-8226,> 100 µM
same,CC50,RPMI-8226; [6],> 100 µM
same,GI50,HOP-62,2.06 µM
same,TGI,HOP-62,6.8 µM
same,CC50,HOP-62; [6],> 100 µM
same,GI50,SK-MEL-28,> 100 µM
same,TGI,SK-MEL-28,> 100 µM
same,CC50,SK-MEL-28; [6],> 100 µM
same,GI50,T47D,9.45 µM
same,TGI,T47D,> 100 µM
same,CC50,T47D; [6],> 100 µM
same,GI50,BT-549,13.7 µM
same,TGI,BT-549,> 100 µM
same,CC50,BT-549; [6],> 100 µM
same,GI50,IGROV-1,3.74 µM
same,TGI,IGROV-1,29.4 µM
same,CC50,IGROV-1; [6],> 100 µM
same,GI50,[2],> 100 µM
same,TGI,[2],> 100 µM
same,CC50,[2]; [6],> 100 µM
same,GI50,OVCAR-8,7.36 µM
same,TGI,OVCAR-8,> 100 µM
same,CC50,OVCAR-8; [6],> 100 µM
same,GI50,Malme-3M,17.2 µM
same,TGI,Malme-3M,> 100 µM
same,CC50,Malme-3M; [6],> 100 µM
same,GI50,DU-145,24.9 µM
same,TGI,DU-145,> 100 µM
same,CC50,DU-145; [6],> 100 µM
same,GI50,A549,9.73 µM
same,TGI,A549,> 100 µM
same,CC50,A549; [6],> 100 µM
same,GI50,[3],> 100 µM
same,TGI,[3],> 100 µM
same,CC50,[3]; [6],> 100 µM
same,GI50,SK-MEL-5,> 100 µM
same,TGI,SK-MEL-5,> 100 µM
same,CC50,SK-MEL-5; [6],> 100 µM
same,GI50,SF-295,3.39 µM
same,TGI,SF-295,37.7 µM
same,CC50,SF-295; [6],> 100 µM
same,GI50,COLO 205,> 100 µM
same,TGI,COLO 205,> 100 µM
same,CC50,COLO 205; [6],> 100 µM
same,GI50,OVCAR-3,7.87 µM
same,TGI,OVCAR-3,> 100 µM
same,CC50,OVCAR-3; [6],> 100 µM
same,GI50,NCI-H23,12.9 µM
same,TGI,NCI-H23,> 100 µM
same,CC50,NCI-H23; [6],> 100 µM
same,GI50,PC-3,> 100 µM
same,TGI,PC-3,> 100 µM
same,CC50,PC-3; [6],> 100 µM
same,GI50,MCF7,> 100 µM
same,TGI,MCF7,> 100 µM
same,CC50,MCF7; [6],> 100 µM
same,GI50,[4],> 100 µM
same,TGI,[4],> 100 µM
same,CC50,[4]; [6],> 100 µM
same,GI50,[5],> 100 µM
same,TGI,[5],> 100 µM
same,CC50,[5]; [6],> 100 µM
same,GI50,SK-OV-3,2.73 µM
same,TGI,SK-OV-3,13.7 µM
same,CC50,SK-OV-3; [6],> 100 µM
same,GI50,786-0,14.9 µM
same,TGI,786-0,> 100 µM
same,CC50,786-0; [6],> 100 µM
same,GI50,MDA-MB-435,> 100 µM
same,TGI,MDA-MB-435,> 100 µM
same,CC50,MDA-MB-435; [6],> 100 µM
same,GI50,NCI-H322M,4.41 µM
same,TGI,NCI-H322M,> 100 µM
same,CC50,NCI-H322M; [6],> 100 µM
